Measurements as given in ChEMBL document CHEMBL4808225, “Discovery and Characterization of Selective and Ligand-Efficient DYRK Inhibitors” (J Med Chem, 2021).

Experiments:
[1] = target: T1, Tyrosine-protein kinase JAK3 (Homo sapiens, UniProt P52333); experiment: Binding affinity to wild-type human partial length JAK3 JH1 catalytic domain (I781 to S1124 residues) expressed in mammalian expression system measured after 1 hr by competitive binding assay
T1 sequence (P52333 whole entry): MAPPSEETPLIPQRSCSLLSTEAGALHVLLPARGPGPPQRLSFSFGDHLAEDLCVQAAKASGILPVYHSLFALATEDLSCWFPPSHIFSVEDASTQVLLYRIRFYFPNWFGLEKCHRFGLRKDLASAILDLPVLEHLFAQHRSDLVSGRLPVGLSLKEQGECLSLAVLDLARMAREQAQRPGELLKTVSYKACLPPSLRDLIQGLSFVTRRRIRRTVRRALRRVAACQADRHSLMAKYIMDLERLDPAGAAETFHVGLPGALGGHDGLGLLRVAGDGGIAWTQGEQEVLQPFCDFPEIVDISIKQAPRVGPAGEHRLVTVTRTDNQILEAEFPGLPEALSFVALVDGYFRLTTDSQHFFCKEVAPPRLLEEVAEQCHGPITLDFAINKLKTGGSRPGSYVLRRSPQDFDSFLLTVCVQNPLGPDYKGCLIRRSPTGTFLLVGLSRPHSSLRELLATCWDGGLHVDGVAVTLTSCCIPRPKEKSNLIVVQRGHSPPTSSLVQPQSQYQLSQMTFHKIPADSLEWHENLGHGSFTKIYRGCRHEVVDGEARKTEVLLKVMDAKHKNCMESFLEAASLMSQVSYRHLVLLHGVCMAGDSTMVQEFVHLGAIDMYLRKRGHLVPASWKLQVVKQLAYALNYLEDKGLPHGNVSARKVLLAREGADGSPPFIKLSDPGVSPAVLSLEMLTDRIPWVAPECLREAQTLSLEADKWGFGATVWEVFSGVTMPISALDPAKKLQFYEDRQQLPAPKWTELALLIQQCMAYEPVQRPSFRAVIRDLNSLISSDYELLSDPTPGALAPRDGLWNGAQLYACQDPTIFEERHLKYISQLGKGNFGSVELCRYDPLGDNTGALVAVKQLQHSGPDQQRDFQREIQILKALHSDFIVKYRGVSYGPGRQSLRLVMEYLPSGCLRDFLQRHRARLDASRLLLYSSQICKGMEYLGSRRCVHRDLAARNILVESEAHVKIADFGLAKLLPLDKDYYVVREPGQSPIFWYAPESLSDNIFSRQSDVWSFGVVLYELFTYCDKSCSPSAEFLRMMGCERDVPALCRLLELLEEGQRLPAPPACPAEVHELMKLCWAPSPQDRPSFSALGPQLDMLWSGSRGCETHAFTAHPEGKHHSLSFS

[2] = target: Dual specificity protein kinase CLK3 (Homo sapiens) (UniProt P49761); experiment: Inhibition of wild-type human full length CLK3 (M1 to R490 residues) expressed in bacterial expression system assessed as remaining activity at 1 uM by Kinomescan method relative to control
Chain of Dual specificity protein kinase CLK3 (Homo sapiens) (P49761 whole entry, looked up, the tested form may be a part): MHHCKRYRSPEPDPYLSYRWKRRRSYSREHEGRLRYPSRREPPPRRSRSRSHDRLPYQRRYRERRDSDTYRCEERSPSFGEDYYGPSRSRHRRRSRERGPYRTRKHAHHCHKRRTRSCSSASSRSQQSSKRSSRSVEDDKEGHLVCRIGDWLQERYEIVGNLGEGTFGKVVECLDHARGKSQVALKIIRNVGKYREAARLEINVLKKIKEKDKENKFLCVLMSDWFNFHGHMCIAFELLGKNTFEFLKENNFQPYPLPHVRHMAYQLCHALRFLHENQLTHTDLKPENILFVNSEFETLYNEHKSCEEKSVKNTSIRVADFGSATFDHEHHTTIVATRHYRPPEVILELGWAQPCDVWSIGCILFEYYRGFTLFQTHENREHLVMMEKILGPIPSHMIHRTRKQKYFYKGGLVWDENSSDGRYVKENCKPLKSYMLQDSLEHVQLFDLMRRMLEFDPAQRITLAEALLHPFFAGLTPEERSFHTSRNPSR
Method in brief: (§1)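 KINOMEscan competition binding panel run with inhibitor at 1 μM; read-out is remaining kinase activity (percent of control).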

[3] = target: STE20/SPS1-related proline-alanine-rich protein kinase (Homo sapiens, UniProt Q9UEW8); experiment: Binding affinity to wild-type human partial length STK39 (P43 to I357 residues) expressed in mammalian expression system measured after 1 hr by competitive binding assay
[4] = AUClast in Sprague-Dawley rat at 1 mg/kg, iv; type: ADME, organism-based; parameters: route intravenous, time 0 - last, dose 1 mg/kg; conditions: in vivo
Method in brief: (§2)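 Single intravenous dose of 1 mg/kg given to fed Sprague–Dawley rats (n = 3); plasma and brain samples collected for pharmacokinetic parameters, with total brain:plasma ratio computed.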

[5] = Toxicity in Sprague-Dawley rat assessed as adverse effect at 1 mg/kg, iv; type: organism-based; conditions: in vivo
Method in brief: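 Fed Sprague–Dawley rats (n = 3) received one 1 mg/kg iv dose; adverse effects were recorded during the pharmacokinetic study.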

[6] = target: Glycogen synthase kinase-3 beta (Homo sapiens) (UniProt P49841); experiment: Inhibition of wild-type human full length GSK3B (M1 to T433 residues) expressed in mammalian expression system assessed as remaining activity at 1 uM by Kinomescan method relative to control; method in brief: as §1
Chain of Glycogen synthase kinase-3 beta (Homo sapiens) (P49841 whole entry, looked up, the tested form may be a part): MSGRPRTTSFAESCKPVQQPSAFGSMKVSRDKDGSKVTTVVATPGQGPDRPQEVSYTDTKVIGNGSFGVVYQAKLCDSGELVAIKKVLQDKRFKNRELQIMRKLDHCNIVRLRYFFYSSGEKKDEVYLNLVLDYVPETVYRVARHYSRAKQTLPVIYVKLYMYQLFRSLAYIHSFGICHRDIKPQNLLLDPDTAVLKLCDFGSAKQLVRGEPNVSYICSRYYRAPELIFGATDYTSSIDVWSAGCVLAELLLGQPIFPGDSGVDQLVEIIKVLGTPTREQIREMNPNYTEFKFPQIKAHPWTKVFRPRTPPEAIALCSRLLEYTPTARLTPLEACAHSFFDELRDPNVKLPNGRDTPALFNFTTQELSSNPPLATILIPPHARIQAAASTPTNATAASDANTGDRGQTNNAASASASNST

[7] = target: T2, Dual specificity tyrosine-phosphorylation-regulated kinase 2 (Homo sapiens, UniProt Q92630); experiment: Binding affinity to wild-type human full length DYRK2 (M1 to S528 residues) expressed in mammalian expression system measured after 1 hr by competitive binding assay
T2 sequence (Q92630 whole entry): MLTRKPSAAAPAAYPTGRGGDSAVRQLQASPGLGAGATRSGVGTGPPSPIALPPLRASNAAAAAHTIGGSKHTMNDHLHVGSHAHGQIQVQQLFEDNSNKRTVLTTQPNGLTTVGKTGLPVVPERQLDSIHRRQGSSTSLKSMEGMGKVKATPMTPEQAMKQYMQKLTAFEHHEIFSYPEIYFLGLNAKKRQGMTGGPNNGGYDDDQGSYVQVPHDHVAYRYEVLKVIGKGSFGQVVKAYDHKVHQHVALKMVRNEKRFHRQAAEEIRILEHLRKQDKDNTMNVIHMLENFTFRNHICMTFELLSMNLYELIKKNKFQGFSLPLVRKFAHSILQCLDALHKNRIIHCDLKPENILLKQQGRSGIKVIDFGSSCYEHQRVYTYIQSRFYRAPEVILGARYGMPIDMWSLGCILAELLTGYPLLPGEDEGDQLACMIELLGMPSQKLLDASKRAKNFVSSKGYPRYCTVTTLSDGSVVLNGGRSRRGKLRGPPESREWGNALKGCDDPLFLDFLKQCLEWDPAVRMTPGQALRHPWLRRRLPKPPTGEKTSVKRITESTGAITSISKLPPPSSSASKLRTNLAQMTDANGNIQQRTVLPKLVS

[8] = Cmax in Sprague-Dawley rat at 1 mg/kg, iv; type: ADME, organism-based; parameters: route intravenous, dose 1 mg/kg; conditions: in vivo; method in brief: as §2
[9] = target: Calcium/calmodulin-dependent protein kinase type 1B (Homo sapiens, UniProt Q6P2M8); experiment: Binding affinity to wild-type human partial length CAMK1B (W9 to A311 residues) expressed in mammalian expression system measured after 1 hr by competitive binding assay
Chain of Calcium/calmodulin-dependent protein kinase type 1B (Q6P2M8 whole entry, the tested form may be a part): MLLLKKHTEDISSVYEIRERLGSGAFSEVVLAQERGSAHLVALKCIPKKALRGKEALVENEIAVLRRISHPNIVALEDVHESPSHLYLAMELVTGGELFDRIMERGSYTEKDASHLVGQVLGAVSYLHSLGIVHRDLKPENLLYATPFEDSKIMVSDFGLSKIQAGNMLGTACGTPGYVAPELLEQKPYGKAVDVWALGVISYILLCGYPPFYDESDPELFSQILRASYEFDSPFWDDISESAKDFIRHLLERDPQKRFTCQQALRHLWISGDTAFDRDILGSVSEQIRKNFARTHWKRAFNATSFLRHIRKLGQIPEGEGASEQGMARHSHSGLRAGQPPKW

Kd [1]: 1.8 µM
Activity [2]: 54%
Kd [3]: 10 µM
AUClast [4]: 0.2753 µg·h/mL
Activity [6]: 94%
Kd [7]: 0.36 µM
Cmax [8]: 1.0828 µg/mL
Kd [9]: 10 µM
Compound: CN(C)c1nccc(-c2cnn3ncccc23)n1
Activity [5]: Non-Toxic
